# Assay outcomes deposited in PubChem BioAssay by Broad Institute.
# SIRT5 inh – blocks human SIRT5 desuccinylation of peptide. Q9NXA8. Purified SirT5, succinyl-peptide AMC, trypsin-coupled fluorescence. inhibition, % at 15 µM. 1.1% of 330,000 active; in the data active = inhibition above about 15%; inconclusive = no clear call, values can overlap the other calls
# E-selectin induc – induces E-selectin expression in human endothelial cells. HUVEC E-selectin immunofluorescence imaging; normalized: neutral wells 0, TNF-alpha wells 100. activation, % at 7.58 µM. 0.37% of 260,000 active;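 active = mean E-selectin-positive cell signal at least 10% of the positive control, reached in at least 60% of replicates, without over 20% cell loss; inconclusive = no rule given, readout overlaps actives, possibly toxicity-flagged; inactive = the rest, including those meeting only one limit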
#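 Test system – human umbilical vein endothelial cells (HUVEC), E-selectin induction · Input – 3,000 HUVEC seeded per well · Buffer or medium – EGM-2, gelatin · Compound dosing – single-point compound dose · Detection – immunofluorescence imaging · Measure – percent E-selectin-positive cells · Controls – TNF-alpha high, DMSO low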
# ERAP1 HTS inh – inhibitors of human ERAP1 aminopeptidase; 0.15% of 340,000 active; AID 652197; recombinant ERAP1, Leu-AMC fluorescence, 60 min; inhibition, % at 10.7 µM;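 active = mean replicate inhibition of at least 30%, or all replicates individually reaching that 30% level; inactive = mean below 30% and not every replicate reaching it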;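 also: 0% = neutral control wells and 100% = L-leucinethiol positive control wells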
# S100A4 inh HTS – inhibitors of human S100A4 binding to myosin IIA peptide; AID 652163; inhibition, % at 10.7 µM; S100A4/TAMRA-MyoIIA peptide fluorescence polarization; 0.14% of 360,000 active;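 active = mean inhibition of at least 70% across replicates, with every replicate also reaching that level; inconclusive = mean inhibition reaches 70% but some replicates fall short; inactive = mean inhibition below 70%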
# Target sequence (P26447 whole entry, looked up): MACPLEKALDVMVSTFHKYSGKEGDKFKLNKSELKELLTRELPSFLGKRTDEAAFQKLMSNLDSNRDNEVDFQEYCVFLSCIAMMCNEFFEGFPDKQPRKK
#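 Assay system: human S100A4 monomer with TAMRA-labelled myosin IIA peptide / Buffer or medium: Calcium-containing HEPES buffer, pH 7.2 / Reagent: TAMRA-labelled myosin IIA heavy-chain peptide probe, 5 nM / Compound: one dose per compound / Timing: polarization read 5 min after assay mix addition, stable 5–60 min / Benchmarks: neutral control DMSO, positive control TFP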
# AF4-AF9 inh – MLL-AF4/AF9 protein interaction inhibition; P42568; AlphaScreen, biotin-AF4 peptide binding to FLAG-AF9; inhibition, % at 10 µM; 0.47% of 350,000 active;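 active = every replicate reaching a set inhibition limit, whatever the replicate mean, cut at about 25% in these data; inconclusive = mean inhibition reaches that limit but some replicates miss it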;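 also: 0% = plate neutral control median and 100% = total signal loss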
# Target sequence (P42568 whole entry, looked up): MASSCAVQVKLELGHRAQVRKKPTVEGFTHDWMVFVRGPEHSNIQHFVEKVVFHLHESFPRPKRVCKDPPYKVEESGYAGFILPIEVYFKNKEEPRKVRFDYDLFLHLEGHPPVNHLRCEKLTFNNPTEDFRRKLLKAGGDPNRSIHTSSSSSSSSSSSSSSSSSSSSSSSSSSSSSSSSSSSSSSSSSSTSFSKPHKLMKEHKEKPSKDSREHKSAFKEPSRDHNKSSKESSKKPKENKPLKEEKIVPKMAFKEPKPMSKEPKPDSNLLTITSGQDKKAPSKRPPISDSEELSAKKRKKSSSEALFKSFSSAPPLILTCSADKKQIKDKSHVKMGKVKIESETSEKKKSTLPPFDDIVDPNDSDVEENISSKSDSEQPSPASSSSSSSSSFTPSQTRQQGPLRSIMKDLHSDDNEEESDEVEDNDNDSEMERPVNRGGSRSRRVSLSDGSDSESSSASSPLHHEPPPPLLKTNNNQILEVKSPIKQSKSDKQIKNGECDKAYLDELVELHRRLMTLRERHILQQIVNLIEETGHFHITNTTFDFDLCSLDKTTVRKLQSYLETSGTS
# Ecoli rRNA inh – inhibits bacterial ribosomal RNA function over humanized ribosomes; 1.6% of 350,000 active; GFP signal change (wild-type ribosome), % (test concentration not listed); AID 720706; E. coli WT GFP vs humanized-ribosome RFP mutants, fluorescence, 24 h; hits give low values; DMSO median 0, no signal -100;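 active = significant combined selectivity score with lowered wild-type GFP, culture density cut under 30%, mutant RFP and density less affected; inactive = any of these conditions unmet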
# HepG2 tox – kills or reduces viability of HepG2 cells; shares compounds with Ecoli rRNA inh; ATP luminescence, 72 h; activity change, negative = cytotoxicity, unspecified at 26 µM; 30 tested, under 10 active; AID 743480;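 active = compounds whose fitted half-maximal signal-loss concentration is at most twice their highest valid dose; inconclusive = flat curve with 30 to 70% signal loss, or poor fit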
# AID977621 – wild-type E. coli growth inhibition versus H69 humanized strain – H69 mutant RFP, wild-type GFP, cherry-pick, dose response; activity change, negative = inhibition at 50 µM; fluorescence, 24 h; shares compounds with Ecoli rRNA inh; 1,900 tested, under 10 active;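 active = Wild-type ribosome reporter drop at least double the humanized mutant ribosome reporter drop, growth loss under a set limit; inconclusive = no clear call, values can overlap the other calls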;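 also: wild-type GFP and H69 mutant RFP strains grown together 50/50 in each well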
# AID977628 – E. coli growth inhibition, wild-type GFP versus h24 humanized RFP strain, dose response, h24 mutant RFP vs wild-type GFP, cherry-pick. 1,900 tested, under 10 active. AID 977628. activity change, negative = inhibition at 50 µM. shares compounds with Ecoli rRNA inh. E. coli WT GFP strain growth, fluorescence, 24 h;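 active = compound lowering the normal-ribosome reporter at least twice as much as the humanized-ribosome reporter, growth loss under a set limit; inconclusive = no clear call, values can overlap the other calls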;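 also: wild-type GFP and h24 humanized RFP strains co-cultured 1 to 1 per well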
# * hit, by the source's call; ? = inconclusive; nt = not tested or not shown; ! = not active in a repeat; [ ] = another dose, or the depositor's remark. Only some compounds are listed: those with a hit (about 3.4% of all), similar ones and a draw of the others.
SMILES,SIRT5 inh,E-selectin induc,ERAP1 HTS inh,S100A4 inh HTS,AF4-AF9 inh,Ecoli rRNA inh,AID977621,AID977628,others
COc1ccc(-c2nnc(COc3ccc(Br)cc3C)o2)cc1,-5,0,-2,-4,-1,-19*,?,?,
Cc1noc(C)c1NC(=O)Nc1cccc2c1O[C@H](CN(C)Cc1ccc3c(c1)OCO3)[C@H](C)CN([C@@H](C)CO)C2=O,nt,-11,1,3,-2,-2,nt,nt,
CC(=O)Nc1ccc(S(=O)(=O)Nc2ccc(C)c([N+](=O)[O-])c2)cc1,1,2,1,-4,2,-26*,nt,?,
CSCCC1NC(=O)N(C(C)C(=O)Nc2cc(Cl)cc(Cl)c2)C1=O (centres undefined),1,0,1,-5,5,-21*,-19,-9.7,
CC(=O)Nc1ccc(NC(=O)c2ccc(S(=O)(=O)N(C)c3ccccc3)cc2)cc1,-2,-1,2,14,-1,7,nt,nt,
COc1ccc(NC(=O)Nc2cccc3c2O[C@@H](CN(C)S(=O)(=O)c2ccc(Cl)cc2)[C@H](C)CN([C@H](C)CO)C3=O)cc1,0,2,-1,4,0,-4,nt,?,
CO[C@H]1CN(C)C(=O)c2ccc(NS(=O)(=O)c3cn(C)cn3)cc2OC[C@H](C)N(C)C[C@@H]1C,7,0,-2,1,-3,1,nt,nt,
CN1[C@@H]2Cn3c(ccc(-c4ccccc4)c3=O)[C@H]1[C@@H](C(=O)NCCCN1CCOCC1)[C@@H]2CO,5,0,0,-3,0,2,nt,nt,
CCNC(=O)C[C@H]1CC[C@@H]2[C@@H](COc3ccc(NC(=O)Nc4cccc(OC)c4)cc3C(=O)N2C)O1,nt,0,nt,nt,nt,-4,nt,nt,
CCn1cc(Cl)c(C(=O)Nc2cccc(C(F)(F)F)c2)n1,1,10,0,-6,0,-23*,-16,nt,
CO[C@H]1CN(C)C(=O)c2ccc(NC(=O)C3CC3)cc2OC[C@@H](C)N(C(=O)c2cnccn2)C[C@@H]1C,-2,0,2,-15,2,3,nt,nt,
OC(COc1ccc(Cl)cc1)CN1CCN(c2ccccn2)CC1 (centres undefined),-7,0,-2,-6,-2,-22*,nt,-6.8,
Cc1ccccc1-n1c([C@@H]2C[C@H]2c2ccccc2)n[nH]c1=S,-3,0,5,-1,nt,-28*,-18,-4.5,
CO[C@H]1CN(C)C(=O)c2ccc(NC(=O)NC(C)C)cc2OC[C@@H](C)N(Cc2cocn2)C[C@H]1C,nt,0,nt,nt,nt,0,nt,nt,
CC(C)OC(=O)c1sc2nc(-c3ccccc3)ccc2c1N,-1,nt,1,-2,1,-26*,0.58,?,
CCOC(=O)c1sc(NC(=O)CN2CCN(c3ccccc3)CC2)nc1C,-4,0,0,-9,6,-20*,nt,-19,
Cc1ccc(S(=O)(=O)N[C@H]2C=C[C@@H](CC(=O)O)O[C@@H]2CO)cc1,3,0,4,3,-3,2,nt,nt,
CCC(=O)Nc1ccc2c(c1)C(=O)N(C)[C@@H]1CC[C@H](CC(=O)N[C@@H](C)c3ccccc3)O[C@H]1CO2,1,0,1,-6,-1,-2,nt,nt,
COC(=O)N/N=C/c1cc(OC)c(O)c([N+](=O)[O-])c1,nt,1,nt,nt,nt,nt,nt,nt,
C[C@H]1CN([C@@H](C)CO)C(=O)c2cc(C#CCN(C)C)cnc2O[C@@H]1CN(C)C(=O)c1cnccn1,-2,0,-1,15,-4,3,nt,nt,
CC(C)CN(C(=O)c1ccco1)c1nc2ccccc2s1,-4,0,-1,-4,-1,-19*,nt,?,
COc1ccc(C2=NN(C(=O)CN3CCCCC3)C(c3ccc(C)cc3)C2)cc1 (centres undefined),2,5,-1,-2,6,-20,nt,nt,
COc1ccc2c3c(n(C)c2c1)[C@@H](CO)N(Cc1nccs1)CC31CN(C(C)=O)C1,nt,1,-4,2,-15,0,nt,nt,
CCOc1cc(/C=C2\SC(N)=NC2=O)ccc1O,-1,0,nt,-5,2,2,nt,nt,
O=C(CNC(=O)C(c1ccccc1)c1ccccc1)N/N=C\c1cccc(O)c1,-2,nt,1,-1,-14,-7,nt,nt,
SMILES,SIRT5 inh,E-selectin induc,ERAP1 HTS inh,S100A4 inh HTS,AF4-AF9 inh,Ecoli rRNA inh,AID977621,AID977628,others
NS(=O)(=O)c1cccc(NC(=O)COc2ncnc3c2cnn3-c2ccccc2)c1,-3,-1,4,4,-2,-20*,?,nt,
Cc1cc(C)c(C#N)c(N2CCN(c3ccccc3)CC2)n1,-4,0,1,-1,1,-26*,nt,nt,HepG2 tox=23[12 µM]
O=C(COC(=O)Cc1ccccc1F)Nc1ccc(Cl)cn1,-1,nt,-2,0,0,-18*,-12,?,
COCC#Cc1ccc([C@@H]2[C@@H](CO)N3C(=O)CN(C(=O)Nc4ccc(F)cc4)C[C@H]23)cc1,-5,0,2,47,-3,-5,nt,nt,
CN(C(=O)COC(=O)c1n[nH]c2ccccc12)c1ccccc1,9,nt,-2,-4,-1,-6,nt,nt,
CCc1ccc2[nH]c(C(=O)Nc3ccc4c(c3)OCO4)cc2c1,0,25,-4,-2,?,-26*,-13,?,
CCCC(=O)Nc1ccc2c(c1)C(=O)N(C)C[C@@H](OC)[C@@H](C)CN(C(=O)CC1CC1)[C@@H](C)CO2,-5,0,-1,-3,3,0,nt,nt,
O=C(N/C(=C/c1ccco1)C(=O)N1CCOCC1)c1ccc([N+](=O)[O-])cc1,1,0,4,10,-3,19,nt,nt,
O=c1c2ccccc2cnn1Cc1n[nH]c(=S)n1C1CC2CCC1C2 (centres undefined),-2,1,2,-2,-12,-20*,-3.5,nt,
